Laboratory results reported in ChEMBL document CHEMBL2034888, “Synthesis, anticonvulsant activity, and neuropathic pain-attenuating activity of N-benzyl 2-amino-2-(hetero)aromatic acetamides” (Bioorg Med Chem, 2012).

Assays:
Mus musculus [1] = assay: Anticonvulsant activity in ip dosed NMRI mouse assessed as protection against maximal electroshock-induced seizure after 30 mins postdose; type: functional; details: 0.5 h; for minimal effective dose: read-out: MED
Summary of the method: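 Adult male NMRI mice given compound intraperitoneally; maximal electroshock seizure test run 30 min after dosing. Where a dose–response was run, ED50 in mg/kg was derived. Otherwise a minimal active dose was reported, or the percentage of mice protected at a single dose.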

Mus musculus [2] = assay: Anticonvulsant activity in ip dosed NMRI mouse assessed as protection against 6 Hz psychomotor seizure after 30 mins; type: functional; details: 0.5 h
Summary of the method: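 Adult male NMRI mice dosed ip. Psychomotor seizures were induced by 6 Hz stimulation at 44 mA, 30 min after administration. ED50 in mg/kg was derived where determinable, otherwise a minimal active dose was reported.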

Mus musculus [3] = assay: Antinociceptive activity in ip dosed NMRI mouse neuropathic pain model assessed as protection against formalin-induced nociceptive behaviour after 30 mins; type: functional; details: 0.5 h
Summary of the method: (§1)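 Formalin test in adult male NMRI mice used as a prescreen for pain attenuation, 30 min after ip administration. ED50 in mg/kg was derived where possible. Otherwise the percent protected after a single stated dose was reported.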

Mus musculus [4] = assay: Toxicity in ip dosed NMRI mouse assessed as convulsions at 105 mg/kg, ip after 30 mins; type: organism-based; parameters: dose 105 mg/kg, route intraperitoneal; details: in vivo, 0.5 h
Summary of the method: (§2)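 Adult male NMRI mice dosed intraperitoneally. Whole-animal pharmacological observation at the listed mg/kg dose, with convulsions and mortality recorded as signs. This was done alongside MES, 6 Hz (44 mA) psychomotor seizure, formalin and rotorod testing, which were read 30 min after ip dosing.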

Mus musculus [5] = assay: Toxicity in ip dosed NMRI mouse assessed as mortality at 105 mg/kg, ip after 30 mins; type: organism-based; parameters: dose 105 mg/kg, route intraperitoneal; details: in vivo, 0.5 h; summary of the method: as §2
[6] = Neurotoxicity in ip dosed NMRI mouse after 30 mins by rotorod test; type: toxicity, organism-based; details: in vivo
Summary of the method: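 Neurological impairment was scored by rotorod in adult male NMRI mice 30 min after ip dosing. TD50 in mg/kg was derived where possible, otherwise the maximal tolerated dose was given.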

Mus musculus [7] = assay: Toxicity in ip dosed NMRI mouse assessed as convulsions at 77 mg/kg, ip after 30 mins; type: organism-based; parameters: dose 77 mg/kg, route intraperitoneal; details: in vivo, 0.5 h
Summary of the method: (§3)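 Adult male NMRI mice were dosed ip. Whole-animal pharmacological observation was made at the stated mg/kg dose, recording tremors, convulsions, writhing, impaired gait or mortality. Timing was 30 min post-dose.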

Mus musculus [8] = assay: Toxicity in ip dosed NMRI mouse assessed as mortality at 140 mg/kg, ip after 30 mins; type: organism-based; parameters: dose 140 mg/kg, route intraperitoneal; details: in vivo, 0.5 h; summary of the method: as §2
Mus musculus [9] = assay: Protective index, ratio of TD50 for NMRI mouse to ED50 for anticonvulsant activity in ip dosed NMRI mouse by maximal electroshock seizure test; type: functional
Mus musculus [10] = assay: Protective index, ratio of TD50 for NMRI mouse to ED50 for antinociceptive activity in ip dosed NMRI mouse neuropathic pain model; type: functional
Mus musculus [11] = assay: Antinociceptive activity in NMRI mouse neuropathic pain model assessed as protection against formalin-induced nociceptive behaviour at 24 mg/kg, ip after 30 mins; type: functional; details: route intraperitoneal; summary of the method: as §1
Mus musculus [12] = assay: Anticonvulsant activity in ip dosed albino CF-1 mouse assessed as protection against maximal electroshock-induced seizure; type: functional; details: albino CF-1, ip
[13] = Neurotoxicity in ip dosed albino CF-1 mouse by rotorod test; type: toxicity, organism-based; details: in vivo
Mus musculus [14] = assay: Anticonvulsant activity in ip dosed albino CF-1 mouse assessed as protection against maximal electroshock-induced seizure after 0.5 hrs; type: functional; details: albino CF-1, ip
[15] = Ratio of drug level in brain to plasma in mouse; type: ADME, organism-based; details: brain and plasma, read-out: BPR
Mus musculus [16] = assay: Toxicity in ip dosed NMRI mouse assessed as writhings at 130 mg/kg, ip after 30 mins; type: organism-based; parameters: dose 130 mg/kg, route intraperitoneal; details: in vivo, 0.5 h; summary of the method: as §3
Mus musculus [17] = assay: Toxicity in ip dosed NMRI mouse assessed as convulsions at 130 mg/kg, ip after 30 mins; type: organism-based; parameters: dose 130 mg/kg, route intraperitoneal; details: in vivo, 0.5 h; summary of the method: as §3
Mus musculus [18] = assay: Antinociceptive activity in NMRI mouse neuropathic pain model assessed as protection against formalin-induced nociceptive behaviour at 90 mg/kg, ip after 30 mins; type: functional; details: route intraperitoneal; summary of the method: as §1
Mus musculus [19] = assay: Toxicity in ip dosed NMRI mouse assessed as tremors at 90 mg/kg, ip after 30 mins; type: organism-based; parameters: dose 90 mg/kg, route intraperitoneal; details: in vivo, 0.5 h; summary of the method: as §3
Mus musculus [20] = assay: Toxicity in ip dosed NMRI mouse assessed as tremors at 59 mg/kg, ip after 30 mins; type: organism-based; parameters: dose 59 mg/kg, route intraperitoneal; details: in vivo, 0.5 h; summary of the method: as §3
Mus musculus [21] = assay: Toxicity in ip dosed NMRI mouse assessed as writhings at 59 mg/kg, ip after 30 mins; type: organism-based; parameters: dose 59 mg/kg, route intraperitoneal; details: in vivo, 0.5 h; summary of the method: as §3
Mus musculus [22] = assay: Toxicity in ip dosed NMRI mouse assessed as convulsions at 110 mg/kg, ip after 30 mins; type: organism-based; parameters: dose 110 mg/kg, route intraperitoneal; details: in vivo, 0.5 h; summary of the method: as §2
Mus musculus [23] = assay: Toxicity in ip dosed NMRI mouse assessed as mortality at 110 mg/kg, ip after 30 mins; type: organism-based; parameters: dose 110 mg/kg, route intraperitoneal; details: in vivo, 0.5 h; summary of the method: as §2
Mus musculus [24] = assay: Antinociceptive activity in NMRI mouse neuropathic pain model assessed as protection against formalin-induced nociceptive behaviour at 110 mg/kg, ip after 30 mins; type: functional; details: route intraperitoneal; summary of the method: as §1
[25] = Neurotoxicity in ip dosed albino CF-1 mouse by horizontal screen test; type: toxicity, organism-based; details: in vivo

NC(C(=O)NCc1ccccc1)c1cccc2ccccc12 (racemic)
ED50 (Mus musculus [1]): > 69 mg/kg | ED50 (Mus musculus [2]): > 59 mg/kg | ED50 (Mus musculus [3]): > 33 mg/kg | Activity (Mus musculus [4]): Toxic | Activity (Mus musculus [5]): Toxic

NC(C(=O)NCc1ccccc1)c1ccccc1 (racemic)
ED50 (Mus musculus [1]): > 30 mg/kg | ED50 (Mus musculus [2]): > 43 mg/kg | TD50 at 0.5 h [6]: 51 mg/kg | Activity (Mus musculus [7]): Toxic | Activity (Mus musculus [8]): Toxic | Ratio TD50/ED50 (Mus musculus [9]): >1.7 | Ratio TD50/ED50 (Mus musculus [10]): >1.2 | Activity (Mus musculus [11]): 37%

NC(C(=O)NCc1ccccc1)c1nccc2ccccc12 (racemic)
ED50 (Mus musculus [1]): > 52 mg/kg | ED50 (Mus musculus [2]): > 93 mg/kg | ED50 (Mus musculus [3]): 29 mg/kg

CC(=O)NC(C(=O)NCc1ccccc1)c1ccc2ccccc2c1 (racemic)
ED50 (Mus musculus [12]): > 300 mg/kg | TD50 [13]: > 300 mg/kg

CC(=O)NC(C(=O)NCc1ccccc1)c1ccccn1 (racemic)
ED50 (Mus musculus [14]): 11 mg/kg | TD50 [13]: 25 mg/kg

NC(C(=O)NCc1ccccc1)c1ccncc1 (racemic)
minimal effective dose (Mus musculus [1]): 210 mg/kg | ED50 (Mus musculus [2]): > 120 mg/kg | ED50 (Mus musculus [3]): 67 mg/kg

NC(C(=O)NCc1ccccc1)c1ccccn1 (racemic)
minimal effective dose (Mus musculus [1]): 100 mg/kg | ED50 (Mus musculus [2]): > 100 mg/kg | ED50 (Mus musculus [3]): 33 mg/kg | MTD at 0.5 h [6]: 180 mg/kg | Kp [15]: 2.7

CC(=O)NC(C(=O)NCc1ccccc1)c1cc2ccccc2s1 (racemic)
ED50 (Mus musculus [12]): 100 mg/kg | TD50 [13]: 100 mg/kg

NC(C(=O)NCc1ccccc1)c1ccc2ccccc2n1 (racemic)
ED50 (Mus musculus [1]): > 41 mg/kg | ED50 (Mus musculus [2]): > 130 mg/kg | ED50 (Mus musculus [3]): 54 mg/kg | Activity (Mus musculus [16]): Toxic | Activity (Mus musculus [17]): Toxic

NC(C(=O)NCc1ccccc1)c1ccco1 (racemic)
ED50 (Mus musculus [1]): 85 mg/kg | ED50 (Mus musculus [2]): > 150 mg/kg | ED50 (Mus musculus [3]): 29 mg/kg | TD50 at 0.5 h [6]: > 150 mg/kg | Ratio TD50/ED50 (Mus musculus [9]): >1.8 | Ratio TD50/ED50 (Mus musculus [10]): >5.1

CC(=O)NC(C(=O)NCc1ccccc1)c1cccs1 (racemic)
ED50 (Mus musculus [14]): 45 mg/kg | TD50 [13]: 30 mg/kg

NC(C(=O)NCc1ccccc1)c1cnc2ccccc2n1 (racemic)
ED50 (Mus musculus [1]): > 120 mg/kg | ED50 (Mus musculus [2]): > 120 mg/kg | ED50 (Mus musculus [3]): 42 mg/kg

NC(C(=O)NCc1ccccc1)c1cc2ccccc2o1 (racemic)
ED50 (Mus musculus [1]): 90 mg/kg | ED50 (Mus musculus [2]): > 120 mg/kg | Activity (Mus musculus [18]): 31% | Activity (Mus musculus [19]): Toxic

NC(C(=O)NCc1ccccc1)c1ccc2ccccc2c1 (racemic)
ED50 (Mus musculus [1]): 45 mg/kg | ED50 (Mus musculus [2]): > 110 mg/kg | ED50 (Mus musculus [3]): < 110 mg/kg | TD50 at 0.5 h [6]: 110 mg/kg | Activity (Mus musculus [20]): Toxic | Activity (Mus musculus [21]): Toxic | Activity (Mus musculus [22]): Toxic | Activity (Mus musculus [23]): Toxic | Ratio TD50/ED50 (Mus musculus [9]): <2.4 | Activity (Mus musculus [24]): 100%

CC(=O)NC(C(=O)NCc1ccccc1)c1ccccc1 (racemic)
ED50 (Mus musculus [14]): 32 mg/kg | TD50 [25]: > 40 mg/kg
